Results on three compounds are retold here after ChEMBL document CHEMBL1152541, “Staurosporine tethered peptide ligands that target cAMP-dependent protein kinase (PKA): optimization and selectivity profiling” (Bioorg Med Chem, 2009).

The target of assay [1] is RAF proto-oncogene serine/threonine-protein kinase (Homo sapiens) (UniProt P04049). In words: Binding affinity to human RAF1 at 500 nM by cell-based competition binding assay relative to control in presence of DTT.
In assay [2] the target is Non-receptor tyrosine-protein kinase TYK2 (Homo sapiens) (UniProt P29597). As to the kind of experiment: Binding affinity to human TYK2 kinase domain 2 at 500 nM by cell-based competition binding assay relative to control in presence of DTT.
Non-receptor tyrosine-protein kinase TYK2 (Homo sapiens), sequence (P29597 whole entry, the tested form may be a part): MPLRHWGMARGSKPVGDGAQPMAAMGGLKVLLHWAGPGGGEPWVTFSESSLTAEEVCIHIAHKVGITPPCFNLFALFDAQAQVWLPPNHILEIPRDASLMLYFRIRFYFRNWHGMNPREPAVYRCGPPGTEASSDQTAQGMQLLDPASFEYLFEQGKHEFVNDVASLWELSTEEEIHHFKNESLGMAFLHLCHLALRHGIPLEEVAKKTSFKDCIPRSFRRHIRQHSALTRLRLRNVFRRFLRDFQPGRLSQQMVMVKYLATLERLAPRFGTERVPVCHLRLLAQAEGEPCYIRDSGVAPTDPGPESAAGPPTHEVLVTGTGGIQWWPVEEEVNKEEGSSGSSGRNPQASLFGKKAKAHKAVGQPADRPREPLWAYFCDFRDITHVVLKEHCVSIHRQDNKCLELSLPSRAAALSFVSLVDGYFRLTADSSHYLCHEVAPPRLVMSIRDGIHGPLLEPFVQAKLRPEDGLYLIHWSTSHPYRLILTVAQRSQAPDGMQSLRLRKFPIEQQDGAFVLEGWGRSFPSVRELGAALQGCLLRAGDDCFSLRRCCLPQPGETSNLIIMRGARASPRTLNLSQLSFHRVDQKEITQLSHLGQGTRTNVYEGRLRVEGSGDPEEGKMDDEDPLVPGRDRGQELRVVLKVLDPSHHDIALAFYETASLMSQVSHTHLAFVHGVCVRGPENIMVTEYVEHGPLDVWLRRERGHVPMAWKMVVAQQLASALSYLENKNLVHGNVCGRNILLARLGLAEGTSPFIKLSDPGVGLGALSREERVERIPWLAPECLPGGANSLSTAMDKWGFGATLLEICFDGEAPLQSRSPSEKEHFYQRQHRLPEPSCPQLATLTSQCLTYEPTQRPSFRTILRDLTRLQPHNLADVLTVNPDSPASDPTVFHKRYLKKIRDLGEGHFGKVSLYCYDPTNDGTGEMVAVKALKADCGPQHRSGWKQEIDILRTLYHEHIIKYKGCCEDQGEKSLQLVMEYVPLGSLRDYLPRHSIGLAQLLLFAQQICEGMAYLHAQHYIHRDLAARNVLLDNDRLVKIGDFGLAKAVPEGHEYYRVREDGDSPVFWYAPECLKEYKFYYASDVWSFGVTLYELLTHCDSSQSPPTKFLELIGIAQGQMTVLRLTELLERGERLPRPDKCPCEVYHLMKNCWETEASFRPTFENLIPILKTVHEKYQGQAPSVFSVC
The target in assay [3] is T1, Activin receptor type-1B (Homo sapiens) (UniProt P36896).
T1 sequence (whole entry): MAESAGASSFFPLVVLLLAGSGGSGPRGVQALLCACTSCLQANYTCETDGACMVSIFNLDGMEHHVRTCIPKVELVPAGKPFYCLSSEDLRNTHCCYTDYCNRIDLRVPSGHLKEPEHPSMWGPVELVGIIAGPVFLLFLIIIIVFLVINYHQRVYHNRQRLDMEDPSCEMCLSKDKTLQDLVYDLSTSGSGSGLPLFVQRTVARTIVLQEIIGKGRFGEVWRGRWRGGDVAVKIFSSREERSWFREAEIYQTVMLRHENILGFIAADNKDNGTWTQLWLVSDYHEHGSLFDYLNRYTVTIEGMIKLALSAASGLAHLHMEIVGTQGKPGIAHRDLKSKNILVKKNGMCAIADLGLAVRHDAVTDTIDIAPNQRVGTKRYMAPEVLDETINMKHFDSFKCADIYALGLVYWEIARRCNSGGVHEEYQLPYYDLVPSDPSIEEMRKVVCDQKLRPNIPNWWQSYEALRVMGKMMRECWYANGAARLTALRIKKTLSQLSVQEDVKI
As to the kind of experiment: Binding affinity to human ACVR1B at 500 nM by cell-based competition binding assay relative to control in presence of DTT. Summed up: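 Kinase binding profiling ran on a commercial (Ambit) competitive binding screen against a panel of 90 kinases. The screen used reducing conditions with 7.5 mM DTT. To withstand the DTT, the bivalent ligand was tested as its amide isostere, with the disulfide replaced. A staurosporine derivative carrying a 3 β-alanine linker was run as the reference compound.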

The target in assay [4] is MAP kinase-interacting serine/threonine-protein kinase 2 (Homo sapiens) (UniProt Q9HBH9). As to the kind of experiment: Binding affinity to human MKNK2 at 500 nM by cell-based competition binding assay relative to control in presence of DTT.
MAP kinase-interacting serine/threonine-protein kinase 2 (Homo sapiens), sequence (Q9HBH9 whole entry, looked up): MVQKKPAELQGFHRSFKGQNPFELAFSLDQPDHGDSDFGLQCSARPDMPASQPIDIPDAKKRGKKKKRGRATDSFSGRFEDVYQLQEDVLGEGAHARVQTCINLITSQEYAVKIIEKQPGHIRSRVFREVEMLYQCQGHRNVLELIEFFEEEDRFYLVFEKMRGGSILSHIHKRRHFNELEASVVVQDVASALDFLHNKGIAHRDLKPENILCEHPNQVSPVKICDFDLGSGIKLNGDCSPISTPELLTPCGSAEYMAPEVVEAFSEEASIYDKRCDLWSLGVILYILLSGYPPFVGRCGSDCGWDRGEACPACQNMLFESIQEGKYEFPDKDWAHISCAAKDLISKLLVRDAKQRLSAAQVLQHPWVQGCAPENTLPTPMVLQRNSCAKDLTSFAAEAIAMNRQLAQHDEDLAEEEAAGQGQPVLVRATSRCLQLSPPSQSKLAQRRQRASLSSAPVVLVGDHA
Assay [5] has as its target Mitogen-activated protein kinase 3 (Homo sapiens) (UniProt P27361). As to the kind of experiment: Binding affinity to human ERK1 at 200 nM by cell-based competition binding assay relative to control in presence of DTT. Summed up: (§1)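 Commercial (Ambit) competitive kinase-binding panel of 90 kinases measured the binding profile. Run under reducing conditions of 7.5 mM DTT. Binding is expressed relative to control.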

Assay [6] deals with T2, Serine/threonine-protein kinase PLK4 (Homo sapiens) (UniProt O00444).
T2 sequence (whole entry): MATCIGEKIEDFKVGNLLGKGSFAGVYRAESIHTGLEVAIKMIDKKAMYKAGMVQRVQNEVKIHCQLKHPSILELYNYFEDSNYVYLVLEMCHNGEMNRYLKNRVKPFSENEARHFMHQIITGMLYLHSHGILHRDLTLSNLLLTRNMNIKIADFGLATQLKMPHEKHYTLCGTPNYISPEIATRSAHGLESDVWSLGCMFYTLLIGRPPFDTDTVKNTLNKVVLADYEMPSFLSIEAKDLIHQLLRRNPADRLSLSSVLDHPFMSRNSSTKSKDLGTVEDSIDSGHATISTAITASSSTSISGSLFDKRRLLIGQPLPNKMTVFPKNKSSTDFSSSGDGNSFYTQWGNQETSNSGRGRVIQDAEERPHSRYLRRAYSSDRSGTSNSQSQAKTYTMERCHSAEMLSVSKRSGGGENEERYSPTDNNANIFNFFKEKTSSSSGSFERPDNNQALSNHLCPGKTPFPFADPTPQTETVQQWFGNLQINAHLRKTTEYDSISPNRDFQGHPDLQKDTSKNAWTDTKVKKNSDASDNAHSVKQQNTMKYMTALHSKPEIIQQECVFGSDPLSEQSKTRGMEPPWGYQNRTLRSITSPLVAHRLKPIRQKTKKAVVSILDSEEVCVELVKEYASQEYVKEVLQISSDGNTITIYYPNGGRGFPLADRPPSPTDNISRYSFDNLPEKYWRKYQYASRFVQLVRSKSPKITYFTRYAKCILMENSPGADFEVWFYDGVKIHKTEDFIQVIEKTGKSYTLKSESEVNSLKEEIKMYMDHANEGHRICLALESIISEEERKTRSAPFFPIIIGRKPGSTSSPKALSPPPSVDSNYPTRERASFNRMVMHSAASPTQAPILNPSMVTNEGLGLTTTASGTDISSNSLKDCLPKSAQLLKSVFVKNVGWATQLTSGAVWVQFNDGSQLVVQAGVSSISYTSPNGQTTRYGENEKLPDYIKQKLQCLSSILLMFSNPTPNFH
In words: Binding affinity to human PLK4 at 200 nM by cell-based competition binding assay relative to control in presence of DTT.

Assay [7] concerns the target T3, Testis-specific serine/threonine-protein kinase 1 (Homo sapiens) (UniProt Q9BXA7).
T3 sequence (whole entry): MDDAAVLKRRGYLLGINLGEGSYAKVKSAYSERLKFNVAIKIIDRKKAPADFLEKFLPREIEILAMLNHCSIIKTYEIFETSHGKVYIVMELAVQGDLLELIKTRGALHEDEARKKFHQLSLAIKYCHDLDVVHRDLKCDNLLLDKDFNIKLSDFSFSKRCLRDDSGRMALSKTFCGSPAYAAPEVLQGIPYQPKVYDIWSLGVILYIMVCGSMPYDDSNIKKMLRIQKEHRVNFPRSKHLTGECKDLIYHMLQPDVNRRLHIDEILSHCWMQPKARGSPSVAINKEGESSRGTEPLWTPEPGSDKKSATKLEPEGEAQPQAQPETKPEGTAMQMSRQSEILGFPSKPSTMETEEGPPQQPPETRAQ
As to the kind of experiment: Binding affinity to human TSSK1 at 200 nM by cell-based competition binding assay relative to control in presence of DTT.

The target in assay [8] is cAMP-dependent protein kinase catalytic subunit alpha (Homo sapiens) (UniProt P17612). As to the kind of experiment: Binding affinity to human PKACalpha at 200 nM by cell-based competition binding assay relative to control in presence of DTT.
In assay [9] the test system is Epidermal growth factor receptor (Homo sapiens), P00533 [L858R]. As to the kind of experiment: Binding affinity to human EGFR L858R mutant at 50 nM by cell-based competition binding assay relative to control in presence of DTT. A digest of the protocol: as §1
Assay [10] has as its target Serine/threonine-protein kinase PAK 4 (Homo sapiens) (UniProt O96013). In words: Binding affinity to human PAK4 at 50 nM by cell-based competition binding assay relative to control in presence of DTT.
Assay [11] addresses Phosphatidylinositol 4-phosphate 3-kinase C2 domain-containing subunit beta (Homo sapiens) (UniProt O00750). As to the kind of experiment: Binding affinity to human PIK3C2beta at 50 nM by cell-based competition binding assay relative to control in presence of DTT.
The target of assay [12] is T2, Serine/threonine-protein kinase PLK4 (Homo sapiens). In words: Binding affinity to human PLK4 at 50 nM by cell-based competition binding assay relative to control in presence of DTT.

*1 amine or outer side, *2 acyl side, *3 side chain or, on linkers, in order; H or OH if unused. Where a SMILES comes first, the peptide text is derived from it. Bridges are numbered along the chain shown (N, C = ends). [ ]: non-standard residue; d: D form. The star is where a group is joined. Staurosporine = CO[C@@H]1[C@H](N(C)*)C[C@H]2O[C@]1(C)n1c3ccccc3c3c4c(c5c6ccccc6n2c5c31)C(=O)NC4; Suc = O=C(CCC(=O)[*:2])[*:1]; Dap = NC[C@H](N)C(=O)O; βAla = NCCC(=O)O

RAF proto-oncogene serine/threonine-protein kinase (Homo sapiens), sequence (P04049 whole entry, the tested form may be a part): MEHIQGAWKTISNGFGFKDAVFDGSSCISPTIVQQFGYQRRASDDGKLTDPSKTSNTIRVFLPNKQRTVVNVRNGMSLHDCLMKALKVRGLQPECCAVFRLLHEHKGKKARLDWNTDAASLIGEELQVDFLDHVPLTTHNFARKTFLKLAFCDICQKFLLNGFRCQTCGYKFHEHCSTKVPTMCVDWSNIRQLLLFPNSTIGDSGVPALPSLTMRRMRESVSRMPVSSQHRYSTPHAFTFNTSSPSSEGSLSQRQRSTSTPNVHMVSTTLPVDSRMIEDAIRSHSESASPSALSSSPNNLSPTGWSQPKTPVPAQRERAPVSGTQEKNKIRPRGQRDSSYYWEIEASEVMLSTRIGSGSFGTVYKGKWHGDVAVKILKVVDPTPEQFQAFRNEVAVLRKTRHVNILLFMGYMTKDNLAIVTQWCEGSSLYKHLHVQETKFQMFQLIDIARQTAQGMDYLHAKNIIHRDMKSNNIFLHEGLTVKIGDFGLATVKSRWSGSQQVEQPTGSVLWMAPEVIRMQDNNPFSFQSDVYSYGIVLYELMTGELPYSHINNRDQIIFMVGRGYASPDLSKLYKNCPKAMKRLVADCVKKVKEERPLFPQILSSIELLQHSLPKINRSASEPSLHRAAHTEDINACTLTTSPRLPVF
Mitogen-activated protein kinase 3 (Homo sapiens), sequence (P27361 whole entry): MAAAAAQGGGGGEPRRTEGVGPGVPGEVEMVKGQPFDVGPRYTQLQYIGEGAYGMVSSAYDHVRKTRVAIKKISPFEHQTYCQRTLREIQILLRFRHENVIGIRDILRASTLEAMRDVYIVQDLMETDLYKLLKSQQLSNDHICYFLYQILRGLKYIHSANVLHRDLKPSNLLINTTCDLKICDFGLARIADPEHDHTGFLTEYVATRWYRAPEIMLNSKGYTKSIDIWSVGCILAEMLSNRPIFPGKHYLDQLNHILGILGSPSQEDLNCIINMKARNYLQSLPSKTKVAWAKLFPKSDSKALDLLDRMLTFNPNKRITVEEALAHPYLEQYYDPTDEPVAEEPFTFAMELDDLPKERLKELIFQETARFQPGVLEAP
Phosphatidylinositol 4-phosphate 3-kinase C2 domain-containing subunit beta (Homo sapiens), sequence (O00750 whole entry, the tested form may be a part): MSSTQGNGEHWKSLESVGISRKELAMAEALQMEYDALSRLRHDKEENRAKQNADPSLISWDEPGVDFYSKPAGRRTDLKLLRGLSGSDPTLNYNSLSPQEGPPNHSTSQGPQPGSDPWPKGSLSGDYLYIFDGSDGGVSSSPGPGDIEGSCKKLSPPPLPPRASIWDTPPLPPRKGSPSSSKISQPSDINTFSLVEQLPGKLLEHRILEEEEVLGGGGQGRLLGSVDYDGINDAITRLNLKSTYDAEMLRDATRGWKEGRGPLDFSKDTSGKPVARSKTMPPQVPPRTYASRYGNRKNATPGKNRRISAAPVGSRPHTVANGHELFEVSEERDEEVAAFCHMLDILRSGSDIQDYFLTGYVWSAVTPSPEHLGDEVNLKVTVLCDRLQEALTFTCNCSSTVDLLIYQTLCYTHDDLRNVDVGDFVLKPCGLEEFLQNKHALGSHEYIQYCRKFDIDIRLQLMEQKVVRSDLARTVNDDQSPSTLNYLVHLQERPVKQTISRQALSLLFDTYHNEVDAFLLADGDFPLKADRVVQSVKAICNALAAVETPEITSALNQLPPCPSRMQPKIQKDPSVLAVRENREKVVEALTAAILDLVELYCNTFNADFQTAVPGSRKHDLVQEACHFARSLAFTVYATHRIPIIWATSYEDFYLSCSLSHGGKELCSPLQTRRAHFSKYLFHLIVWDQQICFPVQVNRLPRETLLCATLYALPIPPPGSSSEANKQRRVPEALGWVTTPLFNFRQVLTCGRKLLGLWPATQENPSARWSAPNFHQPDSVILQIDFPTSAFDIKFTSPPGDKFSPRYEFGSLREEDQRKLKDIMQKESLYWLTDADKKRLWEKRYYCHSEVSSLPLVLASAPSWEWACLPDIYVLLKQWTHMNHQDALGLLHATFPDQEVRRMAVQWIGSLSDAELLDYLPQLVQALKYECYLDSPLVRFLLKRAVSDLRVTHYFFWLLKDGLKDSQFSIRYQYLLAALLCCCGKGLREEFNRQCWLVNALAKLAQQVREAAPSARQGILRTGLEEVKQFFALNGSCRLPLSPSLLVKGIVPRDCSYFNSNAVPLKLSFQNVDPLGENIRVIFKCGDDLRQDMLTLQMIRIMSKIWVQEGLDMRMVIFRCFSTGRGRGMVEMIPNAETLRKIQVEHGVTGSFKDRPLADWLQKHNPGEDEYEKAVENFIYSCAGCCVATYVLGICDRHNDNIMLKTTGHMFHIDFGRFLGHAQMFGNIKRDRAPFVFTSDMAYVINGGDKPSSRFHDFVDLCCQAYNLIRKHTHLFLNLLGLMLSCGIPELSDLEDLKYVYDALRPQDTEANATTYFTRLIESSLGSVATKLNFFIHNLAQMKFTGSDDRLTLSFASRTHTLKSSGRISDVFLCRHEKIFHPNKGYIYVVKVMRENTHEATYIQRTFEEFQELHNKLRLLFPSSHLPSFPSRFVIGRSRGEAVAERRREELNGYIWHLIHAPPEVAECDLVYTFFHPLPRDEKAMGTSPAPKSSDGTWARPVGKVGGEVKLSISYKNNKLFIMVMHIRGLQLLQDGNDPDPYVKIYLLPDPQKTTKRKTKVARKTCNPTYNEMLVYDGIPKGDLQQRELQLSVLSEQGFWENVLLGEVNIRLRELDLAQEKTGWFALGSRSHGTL
Serine/threonine-protein kinase PAK 4 (Homo sapiens), sequence (O96013 whole entry, looked up, the tested form may be a part): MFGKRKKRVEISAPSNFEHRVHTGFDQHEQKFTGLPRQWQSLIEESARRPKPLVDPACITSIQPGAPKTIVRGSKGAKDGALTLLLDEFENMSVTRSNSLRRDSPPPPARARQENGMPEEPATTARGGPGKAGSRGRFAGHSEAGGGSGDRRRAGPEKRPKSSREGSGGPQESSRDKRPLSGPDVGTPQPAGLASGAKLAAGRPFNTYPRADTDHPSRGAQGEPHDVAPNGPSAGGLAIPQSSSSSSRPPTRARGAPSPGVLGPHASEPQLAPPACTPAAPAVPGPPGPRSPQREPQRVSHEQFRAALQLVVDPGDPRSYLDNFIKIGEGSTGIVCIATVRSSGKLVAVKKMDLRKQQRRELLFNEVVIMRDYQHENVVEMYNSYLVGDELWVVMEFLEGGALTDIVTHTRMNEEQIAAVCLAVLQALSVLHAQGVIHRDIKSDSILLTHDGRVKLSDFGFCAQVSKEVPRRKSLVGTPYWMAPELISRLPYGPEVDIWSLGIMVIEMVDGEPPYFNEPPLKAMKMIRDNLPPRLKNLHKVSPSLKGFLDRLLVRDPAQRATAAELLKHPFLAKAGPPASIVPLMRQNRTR

Take `CO[C@@H]1[C@H](N(C)C(=O)CCC(=O)NCCC(=O)NCCC(=O)NCCC(N)=O)C[C@H]2O[C@]1(C)n1c3ccccc3c3c4c(c5c6ccccc6n2c5c31)C(=O)NC4`: the Activity in [1] worked out at 73%; in [2], 19%; in assay [3], 87%; in assay [4], 39%.
As for `CO[C@@H]1[C@H](N(C)C(=O)CCC(=O)NCCC(=O)NCCC(=O)NCCC(=O)NCCC(=O)NCCC(=O)NCCC(=O)NCCC(=O)N[C@H]2CSSC[C@@H](C(=O)NCC(N)=O)NC(=O)CNC(=O)[C@H](Cc3ccccc3)NC(=O)[C@H](C(C)C)NC(=O)[C@H](CCCNC(=N)N)NC(=O)[C@H](Cc3ccccc3)NC(=O)[C@H](C(C)C)NC2=O)C[C@H]2O[C@]1(C)n1c3ccccc3c3c4c(c5c6ccccc6n2c5c31)C(=O)NC4` ({Staurosporine-Suc-βAla-βAla-βAla-βAla-βAla-βAla-βAla}-CVFRVFGCG-NH2; disulfide 1-8), the Activity in assay [5] is 100%; in assay [6], 4.9%; in assay [7], 17%; in assay [8] it was 19%.
Take `CO[C@@H]1[C@H](N(C)C(=O)CCC(=O)NCCC(=O)NCCC(=O)NCCC(=O)NCCC(=O)NCCC(=O)NCCC(=O)NCCC(=O)N[C@H]2CNC(=O)C[C@@H](C(N)=O)NC(=O)CNC(=O)[C@H](Cc3ccccc3)NC(=O)[C@H](C(C)C)NC(=O)[C@H](CCCNC(=N)N)NC(=O)[C@H](Cc3ccccc3)NC(=O)[C@H](C(C)C)NC2=O)C[C@H]2O[C@]1(C)n1c3ccccc3c3c4c(c5c6ccccc6n2c5c31)C(=O)NC4` ({Staurosporine-Suc-βAla-βAla-βAla-βAla-βAla-βAla-βAla}-[Dap]VFRVFGD-NH2; lactam 1-8): the Activity turned out to be 100% in assay [9], 90% in assay [10], 100% in assay [11] and 5.7% in assay [12].
